Data set [1] deals with D(1A) dopamine receptor (Homo sapiens) (UniProt P21728). The experiment in a line: Agonist activity at Gs-coupled D1 receptor (unknown origin) expressed in HEK293T cells assessed as inhibition of forskolin-stimulated cAMP accumulation preincubated for 10 to 15 followed by forskolin-stimulation by Glo-sensor assay. It counts as functional, cell-based.
Data set [2] addresses T1, Muscarinic acetylcholine receptor M5 (Homo sapiens) (UniProt P08912).
T1 sequence (whole entry): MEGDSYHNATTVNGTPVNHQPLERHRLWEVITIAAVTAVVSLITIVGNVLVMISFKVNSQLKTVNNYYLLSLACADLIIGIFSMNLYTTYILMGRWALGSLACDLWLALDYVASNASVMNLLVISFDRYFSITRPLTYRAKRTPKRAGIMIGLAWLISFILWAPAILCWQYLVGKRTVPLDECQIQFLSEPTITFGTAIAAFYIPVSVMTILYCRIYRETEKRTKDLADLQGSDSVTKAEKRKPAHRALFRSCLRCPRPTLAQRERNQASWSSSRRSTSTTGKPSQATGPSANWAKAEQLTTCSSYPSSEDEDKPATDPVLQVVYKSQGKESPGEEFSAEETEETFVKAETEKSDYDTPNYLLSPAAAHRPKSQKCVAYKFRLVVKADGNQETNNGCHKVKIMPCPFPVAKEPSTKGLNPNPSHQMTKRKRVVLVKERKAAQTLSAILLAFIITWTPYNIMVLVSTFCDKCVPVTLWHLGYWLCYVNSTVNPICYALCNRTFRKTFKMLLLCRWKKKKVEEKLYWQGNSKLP
Nature of the data set: Agonist activity at M5R (unknown origin) expressed in HEK293 cells harboring luc2P/NFAT-RE plasmid at 10 uM after 6 to 8 hrs by luciferase reporter gene assay. It counts as cell-based. In a few lines: (§1)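 NFAT-RE luciferase assay in HEK293T cells transiently co-transfected with luc2P/NFAT-RE plasmid and receptor plasmid. Cells plated in DMEM and incubated overnight at 37 °C, 5% CO₂. Compounds and reference ligands applied for 6-8 h. Luciferase read after adding Bright-Glo substrate (1 mg/ml final).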

In data set [3] the target is Free fatty acid receptor 1 (Homo sapiens) (UniProt O14842). The experiment in a line: Agonist activity at GPR40 (unknown origin) expressed in HEK293 cells harboring luc2P/NFAT-RE plasmid at 10 uM after 6 to 8 hrs by luciferase reporter gene assay. It counts as cell-based. The procedure, abridged:
as §1

Data set [4] in a line: Cmax in C57BL/6J mouse serum at 20 mg/kg, po by LC-MS/MS analysis. It counts as ADME, organism-based. On the set-up: dose 20 mg/kg, route oral. In a few lines:
(§2)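 Male C57BL/6J mice (6-8 weeks, 20 ± 5 g) fasted overnight (12-16 h) got a single 20 mg/kg oral dose as 2.5 mg/mL suspension in 1% w/v gum acacia; n=5 per time point. Serum and brain (PBS homogenate 1:6 w/v) sampled up to 24 h. Parent and demethylated metabolite quantified by LC-MS/MS after liquid-liquid extraction (C18, MRM, phenacetin internal standard; linear 0.25-200 ng/mL). Two-compartment open model fit.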

A short description of data set [5]: Ratio of AUClast in C57BL/6J mouse brain assessed as 4-(2-Amino-8-methyl-5,6,7,8-tetrahydroquinazolin-4-yl)phenol level to AUClast in C57BL/6J mouse brain. It is filed as ADME, tissue-based. Conditions: in vivo. The procedure, abridged:
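Male C57BL/6J mice (6–8 weeks) were fasted 12–16 h, then given a single oral dose of 20 mg/kg as a 2.5 mg/mL suspension in 1% gum acacia/water (n=5 per time point). Serum and brain (homogenised 1:6 in PBS) were sampled up to 24 h. Parent and demethylated metabolite were measured by LC-MS/MS (range 0.25–200 ng/mL). AUC ran to the last observation.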

Data set [6] is described as follows: Tmax in C57BL/6J mouse serum assessed as 4-(2-Amino-8-methyl-5,6,7,8-tetrahydroquinazolin-4-yl)phenol level at 20 mg/kg, po by LC-MS/MS analysis. Conditions: in vivo. It is filed as ADME, organism-based. The procedure, abridged: as §2
For data set [7], the system named is Mus musculus. Nature of the data set: Anorexic effect in high fat diet-induced obese C57BL/6J mouse model assessed as reduction in cumulative food intake at 20 mg/kg, po pretreated for 30 mins followed by food addition measured after 4 hrs relative to control. It is filed as functional. Further details: scale not given: the % may be the effect or the level left. The procedure, abridged: (§3)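 Mice starved 12 h (8:00 am to 8:00 pm) with water available, then housed singly. Compound given orally in 5% gum acacia in normal saline; vehicle group received the same. Cumulative food intake measured over 4 h of the night phase (9:00 pm to 1:00 am), starting 30 min after dosing. Antagonism arms: imitet 5 mg/kg i.p. 30 min before compound, or α-methyl-DL-histidine 20 mg/kg i.p. 2 h before.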

Data set [8] has as its system Mus musculus. Nature of the data set: Anorexic effect in 12 hrs fasted db/db-induced obese C57BL/6J mouse model assessed as reduction in cumulative food intake at 20 mg/kg, po pretreated for 30 mins followed by food addition measured after 4 hrs relative to control. It is filed as functional. On the set-up: scale not given: the % may be the effect or the level left. In a few lines:
as §3

The test system of data set [9] is Mus musculus. Nature of the data set: Anti-obesity activity in high fat diet-induced obese C57BL/6J mouse model assessed as reduction in body weight at 10 to 20 mg/kg, po. It counts as functional, organism-based. Conditions: TDE = time-dependent effect.
For data set [10], the system named is Mus musculus. The experiment in a line: Anti-obesity activity in high fat diet-induced obese C57BL/6J mouse model assessed as change in body weight at 20 mg/kg, po measured after 6 weeks (reference value: 3.86 +/- 0.99 g). It counts as functional.
In data set [11] the test system is Mus musculus. Nature of the data set: Anti-obesity activity in 16 hrs fasted db/db-induced obese C57BL/6J mouse model assessed as change in blood total cholesterol level at 20 mg/kg, po measured after 6 weeks. It counts as functional, organism-based.
In data set [12] the test system is Mus musculus. The experiment in a line: Anti-obesity activity in high fat diet-induced obese C57BL/6J mouse model assessed as change in HDL level at 10 to 20 mg/kg, po measured after 6 weeks. It counts as functional, organism-based. The procedure, abridged: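 At the end of treatment (six weeks HFD, four weeks db/db), mice euthanized with avertin 350 mg/kg. Blood taken by cardiac puncture into 3.8% sodium citrate. Plasma separated at 4000 rpm and stored at -80 °C. TG, TC, HDLc and LDLc measured on a bio-analyzer.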

Data set [13] concerns the target T2, 5-hydroxytryptamine receptor 2C (Homo sapiens) (UniProt P28335).
T2 sequence (whole entry): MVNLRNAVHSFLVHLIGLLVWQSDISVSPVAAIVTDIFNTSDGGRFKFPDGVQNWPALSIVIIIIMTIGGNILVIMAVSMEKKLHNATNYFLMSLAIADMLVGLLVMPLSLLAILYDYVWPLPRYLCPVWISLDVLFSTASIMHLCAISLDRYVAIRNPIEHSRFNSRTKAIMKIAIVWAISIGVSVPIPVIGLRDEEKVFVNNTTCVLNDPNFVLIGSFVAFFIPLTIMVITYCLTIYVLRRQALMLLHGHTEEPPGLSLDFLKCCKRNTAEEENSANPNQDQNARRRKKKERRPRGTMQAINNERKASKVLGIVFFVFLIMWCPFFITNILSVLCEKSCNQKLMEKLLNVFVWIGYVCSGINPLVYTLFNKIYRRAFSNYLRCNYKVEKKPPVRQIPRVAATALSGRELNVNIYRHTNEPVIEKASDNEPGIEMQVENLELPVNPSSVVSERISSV
The experiment in a line: Agonist activity at 5HT2CR (unknown origin) expressed in HEK293 cells harboring luc2P/NFAT-RE plasmid at 10 uM after 6 to 8 hrs by luciferase reporter gene assay. It counts as cell-based. In a few lines:
as §1

Data set [14] concerns the target T2, 5-hydroxytryptamine receptor 2C (Homo sapiens). The experiment in a line: Antagonist activity at 5HT2CR (unknown origin) expressed in HEK293 cells harboring luc2P/NFAT-RE plasmid at 10 uM after 6 to 8 hrs by luciferase reporter gene assay. It is filed as cell-based. In a few lines: as §1

Active and inactive are the calls of the source. The calls are words filed in the database; no cut-off is given here.

D(1A) dopamine receptor (Homo sapiens), sequence (P21728 whole entry): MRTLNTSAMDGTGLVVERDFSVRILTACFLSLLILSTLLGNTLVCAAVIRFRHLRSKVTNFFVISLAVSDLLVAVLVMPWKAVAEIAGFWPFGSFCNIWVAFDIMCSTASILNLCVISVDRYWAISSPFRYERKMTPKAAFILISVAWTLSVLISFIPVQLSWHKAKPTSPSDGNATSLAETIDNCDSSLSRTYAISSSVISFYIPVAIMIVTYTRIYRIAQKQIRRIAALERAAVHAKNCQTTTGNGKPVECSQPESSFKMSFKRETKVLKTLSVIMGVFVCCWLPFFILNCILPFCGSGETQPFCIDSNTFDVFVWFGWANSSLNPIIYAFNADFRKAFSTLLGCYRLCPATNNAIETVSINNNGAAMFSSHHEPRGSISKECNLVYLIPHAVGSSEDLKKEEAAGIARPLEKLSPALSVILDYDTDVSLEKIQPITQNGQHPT
Free fatty acid receptor 1 (Homo sapiens), sequence (O14842 whole entry): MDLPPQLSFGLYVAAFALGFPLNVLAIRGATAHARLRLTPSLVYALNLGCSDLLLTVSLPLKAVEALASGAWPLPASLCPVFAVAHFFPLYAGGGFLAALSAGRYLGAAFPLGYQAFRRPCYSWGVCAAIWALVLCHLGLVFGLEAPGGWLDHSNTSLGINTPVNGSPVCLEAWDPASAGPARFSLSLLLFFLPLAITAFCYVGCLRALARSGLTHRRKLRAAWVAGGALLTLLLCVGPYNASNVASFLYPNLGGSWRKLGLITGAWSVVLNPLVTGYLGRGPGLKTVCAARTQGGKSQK

Turning to `COc1ccc(-c2nc(N)nc3c2CCCC3C)cc1` (racemic), the inhibition entry in data set [1], in data set [13] and in [14] was “inactive” each time. The result in [2], in data set [3], in [11] and in [12] was inactive. Besides, the Cmax in [4] is 3360 ng/mL. For the same compound, in data set [5], the “Ratio AUC” value is recorded as 32.4%. Further, in data set [6], the Tmax came to 15 min. In addition, the Activity in data set [7] is 28%; in data set [8], 33%; in [9] it was “Tde”; in data set [10], 0.8 g.
